Results pooled from the literature.
Protocols differ between the studies behind these lines.
Target: Beta-1 adrenergic receptor (ADRB1, Homo sapiens, UniProt P08588)

Structure (SMILES)	observed	technique	tested at	measurement	value
Cc1c(N2CCNCC2)nc2ccc(Br)cc2c1C(=O)NC[C@H](CCC(=O)O)c1ccccc1Cl	ligand displacement		10 µM	inhibition	12.6%
CN(CCN1CCC(OC(=O)Nc2ccccc2-c2ccccc2)CC1)C(=O)c1ccc(CN2CCC(C(N)=O)CC2)cc1	ligand displacement	radioligand	1 µM	inhibition	14%
COc1ccc(S(=O)(=O)N2CCCCC2)cc1C	ligand displacement	radioligand	10 µM	inhibition	< 30%
c1ccc(C(NCCNC(c2ccccc2)c2ccccc2)c2ccccc2)cc1	cell-free assay		10 µM	inhibition	31%
O=C(Nc1cccnn1)N1CCN([C@@H]2CCOc3cc(C(F)(F)F)ccc32)CC1	cell-free assay		20 µM	inhibition	27%
CC(C)N1CCC[C@H]1CNC(=O)c1cn(C2CCCC2)c(=O)c2c1c1ccccc1n2C	ligand displacement	radioligand	10 µM	inhibition	24%
Clc1ccc2c(C3CCN(CCc4c[nH]c5ccccc45)CC3)c[nH]c2c1	ligand displacement	radioligand	10 µM	inhibition	84%
Nc1ncc(-c2nc(N3CCOCC3)nc(N3CCOCC3)n2)c(C(F)F)n1	cell-free assay	radioligand	10 µM	remaining signal	93.2%
Cn1cncc1[C@@](O)(COc1ccc(C#N)cc1-c1ccc(OC(F)(F)F)cc1)c1ccc(C#N)cc1	ligand displacement		10 µM	inhibition	-16.5%
C[C@H](C(=O)N[C@H]1COc2ccccc2[C@@H]1S(C)(=O)=O)c1ccc(F)cc1	cell-free assay		10 µM	inhibition	3%
COCc1c(-c2cc3cc(C)cc(OC)c3s2)c2c(N)ncnn2c1CN1CCNC(=O)C1	ligand displacement	radioligand	10 µM	inhibition	2%
